Results: ChEMBL document CHEMBL4673221, “Furanoflavones pongapin and lanceolatin B blocks the cell cycle and induce senescence in CYP1A1-overexpressing breast cancer cells” (Bioorg Med Chem, 2018)

Columns and labels:
MCF7 [1] = experiment: Antiproliferative activity against human MCF-7 cells overexpressing CYP1A1 assessed as reduction in cell viability; type: functional, cell-based
Method in brief: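 MCF-7 cells transfected with pcDNA3.1/CYP1A1 and selected in G418 (1 mg/mL, then […]) to give the stable MCF7-1A1 line. CYP1A1 expression was confirmed by Western blot and 7-ethoxyresorufin enzyme assay. The line was subcloned repeatedly. The reported value is the EC50 for inhibition of proliferation.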

MCF7 [2] = experiment: Induction of cell cycle arrest in human MCF7 over expressing CYP1A cells assessed as accumulation at G2/M phase incubated for 24 hrs by PI staining based flow cytometric analysis (reference value: 22.6%); type: functional
MCF7 [3] = experiment: Induction of cell cycle arrest in human MCF7 over expressing CYP1A cells assessed as accumulation at S phase incubated for 24 hrs by PI staining based flow cytometric analysis (reference value: 20.1%); type: functional
Cytochrome P450 2C19 = Cytochrome P450 2C19 (Homo sapiens, UniProt P33261); experiment: Inhibition of human CYP2C19 expressed in Sacchrosomes using 3-cyano-7-ethoxycoumarin as substrate by fluorescence based assay; type: ADME
Cytochrome P450 2E1 = Cytochrome P450 2E1 (Homo sapiens, UniProt P05181); experiment: Inhibition of human CYP2E1 expressed in Sacchrosomes by fluorescence based assay; type: ADME
Cytochrome P450 2C9 = Cytochrome P450 2C9 (Homo sapiens, UniProt P11712); experiment: Inhibition of human CYP2C9 expressed in Sacchrosomes using 3-cyano-7-ethoxycoumarin as substrate by fluorescence based assay; type: ADME
MCF7 [4] = experiment: Induction of cell cycle arrest in human MCF7 over expressing CYP1A cells assessed as accumulation at G0/G1 phase incubated for 24 hrs by PI staining based flow cytometric analysis (Rvb =54.3 %); type: functional
Cytochrome P450 2C18 = biological target: T1, Cytochrome P450 2C18 (Homo sapiens, UniProt P33260); experiment: Inhibition of human CYP2C18 expressed in Sacchrosomes by fluorescence based assay; type: ADME
T1 sequence (P33260 whole entry): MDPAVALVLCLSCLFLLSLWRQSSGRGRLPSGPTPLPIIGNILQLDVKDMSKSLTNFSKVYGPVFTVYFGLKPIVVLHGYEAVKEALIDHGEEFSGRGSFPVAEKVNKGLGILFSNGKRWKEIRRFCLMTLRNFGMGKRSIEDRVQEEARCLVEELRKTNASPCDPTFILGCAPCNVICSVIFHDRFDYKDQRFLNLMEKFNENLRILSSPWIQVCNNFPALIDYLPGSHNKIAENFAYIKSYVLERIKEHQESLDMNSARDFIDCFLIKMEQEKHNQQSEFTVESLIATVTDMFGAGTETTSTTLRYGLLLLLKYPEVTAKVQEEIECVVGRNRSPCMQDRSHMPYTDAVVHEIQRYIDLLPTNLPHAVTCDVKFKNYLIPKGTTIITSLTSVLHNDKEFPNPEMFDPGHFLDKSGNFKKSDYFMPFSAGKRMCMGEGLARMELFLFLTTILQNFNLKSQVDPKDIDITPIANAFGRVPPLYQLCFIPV

Cytochrome P450 2C8 = biological target: T2, Cytochrome P450 2C8 (Homo sapiens, UniProt P10632); experiment: Inhibition of human CYP2C8 expressed in Sacchrosomes by fluorescence based assay; type: ADME
T2 sequence (P10632 whole entry): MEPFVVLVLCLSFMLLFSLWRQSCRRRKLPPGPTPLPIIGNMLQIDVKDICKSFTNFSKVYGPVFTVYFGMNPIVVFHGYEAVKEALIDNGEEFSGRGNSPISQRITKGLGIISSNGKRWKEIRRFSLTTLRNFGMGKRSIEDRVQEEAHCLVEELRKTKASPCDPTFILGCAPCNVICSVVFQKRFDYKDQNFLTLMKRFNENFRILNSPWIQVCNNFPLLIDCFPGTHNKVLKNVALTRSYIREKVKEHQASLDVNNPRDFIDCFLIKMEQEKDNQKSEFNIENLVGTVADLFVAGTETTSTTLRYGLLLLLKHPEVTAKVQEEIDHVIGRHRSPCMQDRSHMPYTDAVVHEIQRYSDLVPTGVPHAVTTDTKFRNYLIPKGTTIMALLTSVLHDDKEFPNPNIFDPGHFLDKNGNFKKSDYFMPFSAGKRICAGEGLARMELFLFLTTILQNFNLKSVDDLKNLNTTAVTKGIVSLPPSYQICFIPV

Cytochrome P450 1B1 = biological target: T3, Cytochrome P450 1B1 (Homo sapiens, UniProt Q16678); experiment: Inhibition of human CYP1B1 expressed in human HEK293 cells using 7-ethoxyresorufin as substrate preincubated for 30 mins followed by substrate additon and measured after 60 mins by fluorescence based assay; type: ADME, cell-based
T3 sequence (Q16678 whole entry): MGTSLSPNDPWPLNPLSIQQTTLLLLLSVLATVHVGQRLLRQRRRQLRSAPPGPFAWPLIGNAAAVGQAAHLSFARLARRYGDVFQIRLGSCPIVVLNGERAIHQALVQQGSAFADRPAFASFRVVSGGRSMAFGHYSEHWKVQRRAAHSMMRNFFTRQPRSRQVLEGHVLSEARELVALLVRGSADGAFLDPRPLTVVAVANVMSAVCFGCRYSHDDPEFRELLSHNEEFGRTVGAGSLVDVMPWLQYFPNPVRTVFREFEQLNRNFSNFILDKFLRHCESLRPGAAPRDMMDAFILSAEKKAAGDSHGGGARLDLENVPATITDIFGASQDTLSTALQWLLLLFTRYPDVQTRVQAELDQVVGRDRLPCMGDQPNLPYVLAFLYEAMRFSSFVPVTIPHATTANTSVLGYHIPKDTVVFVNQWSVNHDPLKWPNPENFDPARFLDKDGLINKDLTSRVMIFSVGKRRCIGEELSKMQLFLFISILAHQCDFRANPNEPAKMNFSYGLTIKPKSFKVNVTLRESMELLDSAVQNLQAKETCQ
Method in brief: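 The assay used live recombinant human HEK293 cells grown in suspension, each cell line expressing a single CYP (CYP1A1 or CYP1B1). Percent inhibition was read at 10 μM, and IC50 values were determined. Values are mean ± SD of three independent experiments. Alpha-naphthoflavone served as the reference inhibitor.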

Sequence of Cytochrome P450 2E1 (P05181 whole entry): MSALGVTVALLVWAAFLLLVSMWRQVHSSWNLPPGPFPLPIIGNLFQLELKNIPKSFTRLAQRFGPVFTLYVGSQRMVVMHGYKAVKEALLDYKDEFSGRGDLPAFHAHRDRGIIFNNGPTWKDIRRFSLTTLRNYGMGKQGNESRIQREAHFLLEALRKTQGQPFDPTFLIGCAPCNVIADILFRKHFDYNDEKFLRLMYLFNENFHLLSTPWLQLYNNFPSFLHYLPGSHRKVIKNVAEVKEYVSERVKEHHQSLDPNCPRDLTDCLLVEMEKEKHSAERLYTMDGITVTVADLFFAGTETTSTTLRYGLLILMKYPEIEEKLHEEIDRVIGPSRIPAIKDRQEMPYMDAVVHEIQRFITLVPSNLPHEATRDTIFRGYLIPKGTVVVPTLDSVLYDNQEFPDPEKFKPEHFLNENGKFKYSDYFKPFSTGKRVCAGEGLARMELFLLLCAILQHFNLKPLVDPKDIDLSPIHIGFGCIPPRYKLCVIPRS
Sequence of Cytochrome P450 2C19 (P33261 whole entry): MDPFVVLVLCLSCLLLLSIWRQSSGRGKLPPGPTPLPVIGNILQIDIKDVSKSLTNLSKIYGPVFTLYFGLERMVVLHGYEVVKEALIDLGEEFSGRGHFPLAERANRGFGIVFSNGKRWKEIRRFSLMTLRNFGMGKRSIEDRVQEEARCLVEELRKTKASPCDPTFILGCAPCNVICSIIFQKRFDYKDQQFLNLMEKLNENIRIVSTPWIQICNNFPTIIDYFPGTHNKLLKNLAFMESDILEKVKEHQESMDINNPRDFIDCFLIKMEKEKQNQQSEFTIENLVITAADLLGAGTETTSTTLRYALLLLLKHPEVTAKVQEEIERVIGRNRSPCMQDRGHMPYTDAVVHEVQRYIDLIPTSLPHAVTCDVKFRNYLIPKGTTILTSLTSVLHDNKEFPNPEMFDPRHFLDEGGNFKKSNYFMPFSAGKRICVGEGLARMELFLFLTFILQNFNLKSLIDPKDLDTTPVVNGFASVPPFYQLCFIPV
Sequence of Cytochrome P450 2C9 (P11712 whole entry): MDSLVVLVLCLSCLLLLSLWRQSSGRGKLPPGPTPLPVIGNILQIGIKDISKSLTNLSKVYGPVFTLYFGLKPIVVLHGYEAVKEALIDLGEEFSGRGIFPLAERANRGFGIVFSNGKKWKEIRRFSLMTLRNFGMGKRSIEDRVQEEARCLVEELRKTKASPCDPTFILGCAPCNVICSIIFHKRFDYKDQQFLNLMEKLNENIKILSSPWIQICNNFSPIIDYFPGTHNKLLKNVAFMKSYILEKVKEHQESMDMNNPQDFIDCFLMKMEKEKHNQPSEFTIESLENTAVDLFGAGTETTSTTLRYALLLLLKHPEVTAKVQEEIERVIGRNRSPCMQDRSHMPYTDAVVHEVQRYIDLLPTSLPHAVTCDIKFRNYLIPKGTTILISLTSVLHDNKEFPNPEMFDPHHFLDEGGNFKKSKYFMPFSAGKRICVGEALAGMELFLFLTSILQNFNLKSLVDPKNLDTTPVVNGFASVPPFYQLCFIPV

Work on `O=c1cc(-c2ccccc2)oc2c1ccc1occc12` [LANCEOLATIN B] yielded an EC50 (MCF7 [1]) of 0.7 µM, an Activity (MCF7 [2]) of 9.2% and an Activity (MCF7 [3]) of 7.1%. The IC50 (Cytochrome P450 2C19) was over 20 µM, the IC50 (Cytochrome P450 2E1) was over 20 µM and the IC50 (Cytochrome P450 2C9) was over 20 µM. It also gave an Activity (MCF7 [4]) of 81%, an IC50 (Cytochrome P450 2C18) of over 20 µM and an IC50 (Cytochrome P450 2C8) of over 20 µM. For the same compound, the IC50 (Cytochrome P450 1B1) was 0.39 µM.

`COc1c(-c2ccc3c(c2)OCO3)oc2c(ccc3occc32)c1=O` [PONGAPIN] was tested, and the EC50 (MCF7 [1]) was 0.6 µM, the Activity (MCF7 [2]) was 8.3% and the Activity (MCF7 [3]) was 6.7%. It also gave an IC50 (Cytochrome P450 2C19) of over 20 µM, an IC50 (Cytochrome P450 2E1) of over 20 µM and an IC50 (Cytochrome P450 2C9) of over 20 µM. The Activity (MCF7 [4]) was 83.8%, the IC50 (Cytochrome P450 2C18) was over 20 µM and the IC50 (Cytochrome P450 2C8) was over 20 µM. The IC50 (Cytochrome P450 1B1) was 1.06 µM.
